Only some compounds are listed: those with a hit (about 2.3% of all), similar ones and a draw of the others.
TRPC4 PAM: TRPC4 (mouse) allosteric potentiation | Q9QUQ5 | AID 2227 | hit rate 0.42% among 310,000 | B-score at 10 µM | HEK293 TRPC4beta/mu-opioid, DAMGO EC20, Fluo-4 Ca2+ flux; stronger effect = higher value;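 active = B-score of calcium response area above 5 SD of library B-scores, with initial fluorescence ratio within 5 SD of library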;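 note: B-score of integrated fluorescence ratio over time as area under calcium response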
Target sequence (Q9QUQ5 whole entry, looked up): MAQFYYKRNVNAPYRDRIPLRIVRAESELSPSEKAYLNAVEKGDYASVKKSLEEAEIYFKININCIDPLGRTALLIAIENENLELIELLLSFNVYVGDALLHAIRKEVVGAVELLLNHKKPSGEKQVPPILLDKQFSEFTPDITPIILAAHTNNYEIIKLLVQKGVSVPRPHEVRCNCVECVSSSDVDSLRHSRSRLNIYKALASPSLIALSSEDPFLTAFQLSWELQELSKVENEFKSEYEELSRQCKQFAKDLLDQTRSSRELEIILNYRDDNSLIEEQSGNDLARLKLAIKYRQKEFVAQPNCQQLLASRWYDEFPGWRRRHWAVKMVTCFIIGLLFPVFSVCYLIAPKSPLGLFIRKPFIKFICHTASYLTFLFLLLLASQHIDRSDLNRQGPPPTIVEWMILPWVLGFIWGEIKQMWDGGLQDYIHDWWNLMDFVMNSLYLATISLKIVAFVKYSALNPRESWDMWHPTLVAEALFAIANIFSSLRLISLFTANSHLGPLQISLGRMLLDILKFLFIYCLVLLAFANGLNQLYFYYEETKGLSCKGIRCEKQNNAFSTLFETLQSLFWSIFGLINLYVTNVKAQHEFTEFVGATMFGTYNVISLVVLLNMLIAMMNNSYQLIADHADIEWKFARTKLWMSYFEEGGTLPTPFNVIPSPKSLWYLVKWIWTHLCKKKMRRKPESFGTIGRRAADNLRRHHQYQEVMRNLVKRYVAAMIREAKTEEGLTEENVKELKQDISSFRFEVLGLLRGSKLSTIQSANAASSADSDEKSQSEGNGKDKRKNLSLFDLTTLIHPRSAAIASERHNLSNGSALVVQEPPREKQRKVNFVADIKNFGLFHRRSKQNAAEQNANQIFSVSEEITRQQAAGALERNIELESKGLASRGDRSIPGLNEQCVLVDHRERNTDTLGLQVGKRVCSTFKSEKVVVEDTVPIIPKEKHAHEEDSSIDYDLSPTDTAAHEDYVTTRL
TRPC4 inh: inhibitors of mouse TRPC4 channel; Q9QUQ5; HEK293 TRPC4beta/mu-opioid, DAMGO-evoked Fluo4 calcium flux; stronger effect = lower value; B-score at 10 µM; hit rate 0.39% among 300,000;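 active = B-score over 3 SD under the library average, no early fluorescence shift, positive overall ratio signal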
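Material: HEK293 cells with stable TRPC4beta plus mu-opioid receptor expression; probe or stimulus: DAMGO in two steps, submaximal then maximal; technique: Fluo4 calcium fluorescence by kinetic imaging, 5 s 1 Hz baseline; measure: integrated fluorescence ratio relative to baseline, converted to per-well B score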
TRPC4 agonist: TRPC4 (mouse) channel activation; Q9QUQ5; HEK293 TRPC4beta/mu-opioid, Fluo4 calcium fluorescence; stronger effect = higher value; B-score at 10 µM; hit rate 0.49% among 310,000; AID 2237;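 active = B-score above 5 SD of library B-scores, and initial fluorescence ratio not above library mean plus 5 SD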;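 note: positive B-score marks a calcium rise read as TRPC4 activation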
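Material: HEK293 stable line with TRPC4beta plus mu-opioid receptor; technique: Fluo4 calcium-sensitive dye fluorescence, kinetic, 1 Hz baseline; timing: Fluo4 dye loading 45 min at room temperature, 110 s recording; controls: assay buffer as low control, maximal DAMGO as high control; read-out: integrated baseline-normalised fluorescence ratio, converted to per-well B score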
TRPC6 inh: inhibitors of mouse TRPC6 channel; Q61143; HEK293-TRPC6, membrane potential dye, ACh-evoked depolarization; stronger effect = lower value; B-score at 10 µM; hit rate 1.1% among 310,000;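 active = B-score under library mean minus 3 SD, initial fluorescence not abnormally high, positive integrated signal ratio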;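 note: B-score derived from integrated fluorescence ratio over the kinetic read; more negative B-score means stronger inhibition of depolarization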
TRPC6 act: mouse TRPC6 channel activation; Q61143; hit rate 0.13% among 310,000; B-score at 10 µM; HEK293-TRPC6 membrane potential dye fluorescence; stronger effect = higher value;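 active = B-score of the integrated fluorescence ratio above library mean plus 3 SD, and starting fluorescence ratio within library mean plus 5 SD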;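 note: higher score means more depolarization so channel activation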
The depositor's hits bear a star; i = inactive.

SMILES	TRPC4 PAM	TRPC4 inh	TRPC4 agonist	TRPC6 inh	TRPC6 act
O=S(=O)(c1ccc(NC(=S)NN=C2CCCCC2)cc1)N1CCOCC1	i	i	i	i	i
O=c1c2cc(Cl)ccc2nc(-c2ccc(Cl)c(Cl)c2)n1O	i	i	237*	i	i
COc1ccc(CN=C2NN=C(c3ccc(Cl)cc3)CS2)cc1	i	-6*	i	i	i
CC(=O)Nc1sc(N/N=C/c2ccc(C)cc2)nc1-c1ccc(C)cc1	i	i	i	i	i
Cc1ccc(S(=O)(=O)Nc2cccc(C(=O)NCC(c3ccco3)N3CCCCC3)c2)cc1F (stereo not given)	i	-9*	i	i	i
Cc1ccc(NC(=O)/C=C/C(=O)O)c(NC(=O)c2ccccc2)c1	i	i	i	i	i
Cc1c(Cl)c(C(=O)Nc2nc3ccccc3n2CCN2CCCCC2)nn1C	i	i	i	-8.21*	i
C=CCn1c(SCCN2CCCCC2)nc2c1c(=O)[nH]c(=O)n2C	40*	i	i	i	i
Cc1c(-c2ccccc2)nc2ccccc2c1C(=O)O	i	i	i	i	i
COc1ccc(OC)c(Nc2cc(C)nc3nc(C)nn23)c1	i	i	i	i	i
CCCn1c(CN2CCN(c3cccc(Cl)c3)CC2)nc2c1c(=O)n(C)c(=O)n2C	12*	i	i	i	i
COc1ccc(C(C(=O)NC2CCCC2)N(C(=O)c2csnn2)C2CC2)cc1 (stereo not given)	i	i	i	i	i
CCOC(=O)CC1C(=O)NCCN1c1nc2ccc(C)cn2c(=O)c1/C=C1\SC(=S)N(C(C)CC)C1=O (stereo not given)	i	i	62*	i	61.4*
CC(=Nc1ccc(C)cc1)c1sc2ccccc2c1O	i	-6*	i	i	i
O=C(Nc1ccccc1)c1cc([N+](=O)[O-])ccc1NCc1cccnc1	i	i	i	i	i
CC(NCCCOc1cccc2ccccc12)c1ccccc1 (stereo not given)	i	i	69*	i	i
O=C(CSc1nnc(-c2ccc(Cl)cc2Cl)n1C1CCCCC1)NC1CCS(=O)(=O)C1 (stereo not given)	i	-6*	i	i	i
COc1cc(OC)nc(Oc2cc(C=O)ccc2OC)n1	i	i	i	i	i
Cc1cc(S(=O)(=O)Nc2ccc(C(=O)NCC(c3ccco3)N3CCCCC3)cc2)ccc1F (stereo not given)	i	i	i	i	i
O=C(Nc1c2c(nn1-c1ccc(Cl)cc1)CS(=O)(=O)C2)C1CC1	i	i	i	i	i
COCCCN(Cc1ccco1)C(=O)Cn1ncc2c([nH]c3ccccc32)c1=O	i	i	i	i	i
CCOC(=O)C1=C(C)N=C2SC(C(=O)OC)=CC(=O)N2C1c1ccc(OC)cc1 (stereo not given)	i	i	i	i	i
O=C(Nc1cccc([N+](=O)[O-])c1)c1ccc(N2CCCC2=O)cc1	i	i	i	i	i
CC1(C)NC(=O)N(CCOCCOc2ccc3ccccc3c2Br)C1=O	13*	i	i	i	i
CCOC(=O)COc1cc(-n2c(=S)[nH]c3ccccc3c2=O)c(Cl)cc1Cl	31*	i	i	i	i
SMILES	TRPC4 PAM	TRPC4 inh	TRPC4 agonist	TRPC6 inh	TRPC6 act
COc1ccc2[nH]c3c(c2c1)CCN1C(=O)N([C@@H](C)C(=O)NC2CCCCC2C)C(=O)[C@]31C (stereo not given in full)	i	i	i	i	i
CC(C)c1ccc(NC(=O)C2C3C=CC4(O3)C2C(=O)N(CCCN2CCCCC2)C4C(=O)NC2CCCCC2)cc1 (stereo not given)	i	-6*	66*	i	i
O=C(CSc1nc2c(sc3ccccc32)c(=O)n1CCCN1CCCC1)NCc1ccccc1	i	i	i	i	i
N=c1c(C(=O)NC2CCCCC2)cc2c(=O)n3ccccc3nc2n1CCc1ccccc1	i	i	i	-4.99*	i
N=C1c2ccccc2CN1NC(=O)c1cccc(S(=O)(=O)N2CCOCC2)c1	i	i	i	i	i
CN(c1cccc(NC(=O)c2ccc(N(C)S(=O)(=O)c3ccccc3)cc2)c1)S(C)(=O)=O	11*	i	i	i	i
COc1ccc(NC(=O)C2CC3CCC2C3)c(OC)c1 (stereo not given)	i	i	i	i	i
O=c1c2cc(Br)ccc2nc(-c2cccc(C(F)(F)F)c2)n1O	i	i	193*	i	i
CCCC/C(C)=N/NC(=O)Nc1ccccc1	i	i	74*	i	i
CCOC(=O)c1c(NCCN(C)C)c2ccccc2[nH]c1=O	i	i	i	i	i
COc1ccccc1/C=N/Nc1cc(C)nc2ccc(C)cc12	i	i	i	i	i
Cc1ccc(Cn2c(=N)c(C(=O)NC3CCCC3)cc3c(=O)n4ccccc4nc32)cc1	78*	i	66*	i	i
COc1ccccc1CCNC(=O)C(=O)NCC1OCCN1S(=O)(=O)c1ccc(OC)c(OC)c1 (stereo not given)	i	i	i	i	i
O=C(O)c1ccc(NC(=S)NC(=O)c2ccc(-c3ccccc3)cc2)cc1	i	-6*	i	i	i
O=C1CSC(c2cccnc2)N1c1ccc(Cl)cc1 (stereo not given)	i	i	i	i	i
Cc1cc(=O)oc2cc(N3C(=O)CC(Cc4ccccc4)C3=O)ccc12 (stereo not given)	13*	i	i	i	i
Cc1ccc(C)c(OCCCN2CCNCC2)c1	i	i	i	i	i
CCOc1cc(CN2CCN(c3ccc(C(C)=O)cc3)CC2)ccc1OC	11*	i	i	i	i
CCCCCC(=O)NNC(=S)NC(=O)c1ccc([N+](=O)[O-])cc1	i	i	79*	i	i
O=C(Nc1nnc(-c2ccc(F)cc2)o1)c1cccc([N+](=O)[O-])c1	i	-6*	126*	i	i
Cc1ccc(S(=O)(=O)NCCC(=O)NCC(c2ccco2)N2CCCCC2)cc1C (stereo not given)	i	-6*	72*	i	i
OCCNCc1cc(Br)ccc1OCc1ccc(Cl)cc1Cl	i	-8*	i	i	i
CCN1CCN(c2ccc(S(=O)(=O)N3CCCCC3)cc2NC(=O)c2cccc(C(F)(F)F)c2)CC1	29*	i	i	i	i
CCOC(=O)Cn1c(=O)oc2cc(S(=O)(=O)N3CCCC(C(=O)OCC)C3)ccc21 (stereo not given)	i	i	i	i	i
O=C(N/N=C/c1ccccc1)NC1CCCCC1	i	i	i	i	i
Cc1ccc(-n2nnnc2SCC(=O)Nc2ccc(N3CCN(C)CC3)cc2)c(C)c1	i	i	i	i	i

Compound activity: PubChem, Johns Hopkins Ion Channel Center
